{"data": "Experimental data from different studies", "note": "Protocols differ between the studies behind these lines."}
{"SMILES": "NC(=S)NN=Cc1ncccc1N", "species": "human", "medium": "plasma", "route": "oral", "dose": "100 mg", "quantity": "Vd/F", "value": "205 L"}
{"SMILES": "Cl.[2H]C([2H])([2H])CC(=O)c1cnc(NC(=O)C2CC2)cc1Nc1cccc(-c2ncn(C([2H])([2H])[2H])n2)c1OC", "species": "human", "medium": "plasma", "route": "oral", "dose": "20 mg", "setting": "multiple doses, once daily, fasted", "quantity": "Vd/F", "value": "240 L"}
{"SMILES": "Cc1ccc(C(=O)Nc2ccc(CN3CCN(C)CC3)c(C(F)(F)F)c2)cc1C#Cc1cnc2[nH]ncc2c1", "species": "human", "medium": "plasma", "route": "oral", "dose": "40 mg", "setting": "single dose, healthy volunteers", "quantity": "Vd/F", "value": "5370 L"}
{"SMILES": "CNC(=O)n1ccc2cc(Oc3ccnc(NC(=O)c4ccc(C5CCN(CCO)CC5)cc4)c3)c(OCCOC)cc21", "species": "human", "medium": "plasma", "route": "oral", "dose": "35 mg", "setting": "single dose, fed, healthy volunteers", "quantity": "Vd/F", "value": "14300 L"}
{"SMILES": "C=CS(=O)(=O)c1ccc(Nc2nc(OCC3CCCCC3)c3nc[nH]c3n2)cc1", "species": "male BALB/c mouse", "medium": "plasma", "route": "intravenous", "dose": "20 mg/kg", "setting": "single dose", "quantity": "Cmax", "value": "534 ng/mL"}
{"SMILES": "CC[C@H](C)CCCCC(=O)N[C@@H](CCN)C(=O)N[C@H](C(=O)N[C@@H](CCN)C(=O)N[C@H]1CCNC(=O)[C@H]([C@@H](C)O)NC(=O)[C@H](CCN)NC(=O)[C@H](CCN)NC(=O)[C@H](CC(C)C)NC(=O)[C@@H](Cc2ccccc2)NC(=O)[C@H](CCN)NC1=O)[C@@H](C)O", "species": "human", "medium": "plasma", "route": "intravenous", "dose": "0.75 mg/kg", "setting": "single dose, infusion", "quantity": "Vd", "value": "20.2 L"}
{"SMILES": "CCN1CCN(Cc2ccc(NC(=O)c3ccc(C)c(NC(=O)c4cncc(-c5cccs5)c4)c3)cc2C(F)(F)F)CC1", "species": "mouse", "medium": "plasma", "route": "intraperitoneal", "dose": "15 mg/kg", "setting": "single dose", "quantity": "Cmax", "value": "582 ng/mL"}
{"SMILES": "CC(=O)O[C@@]12CO[C@@H]1C[C@H](O)[C@@]1(C)C(=O)[C@H](O)C3=C(C)[C@@H](OC(=O)[C@H](O)[C@@H](NC(=O)OC(C)(C)C)c4ccccc4)C[C@@](O)([C@@H](OC(=O)c4ccccc4)[C@H]21)C3(C)C", "species": "male Kunming mouse", "medium": "liver", "route": "oral", "dose": "20 mg/kg", "quantity": "Cmax", "value": "18.9 ng/g"}
{"SMILES": "Cn1cc(Nc2nc(N)nc(-c3cccc(-n4ccc5cc(C6CC6)cc(F)c5c4=O)c3CO)n2)cn1", "species": "human", "medium": "plasma", "route": "oral", "dose": "300 mg", "setting": "single dose, fasted", "quantity": "Vd/F", "value": "422 L"}
{"SMILES": "Nc1ncn([C@H]2C[C@H](O)[C@@H](CO)O2)c(=O)n1", "species": "female C57BL/6 mouse", "medium": "plasma", "route": "intravenous", "dose": "0.4 mg/kg", "quantity": "Cmax", "value": "319 ng/mL"}
